# UPR XBP1 act: activators of adaptive arm of unfolded protein response (XBP1). CHO-XBP1 luciferase reporter, IRE1-XBP1 UPR activation, luminescence; percent of tunicamycin response, DMSO as zero. activation, % at 20 µM. actives 0.33% (n = 330,000);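 active means versus positive control, 20 µM dose yields 30% or more activation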
#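 Material: CHO-XBP1 cells stably carrying IRE1-XBP1-driven luciferase reporter / Amount: 1000 cells per well / Compound: 20 µM, 1% DMSO / Times: 6 h treatment, 37 °C / Detection: luciferase luminescence / Measure: % activation of reporter signal versus tunicamycin and DMSO controls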
# Jurkat NFkB inh: inhibitors of the PMA/ionomycin-induced NF-kB reporter in Jurkat cells; actives 0.53% (n = 330,000); PMA/ionomycin-induced NF-kB luciferase reporter, luminescence; inhibition, % at 4 µM; in the data active means inhibition above about 50%
# UPR CHOP act: activators of apoptotic arm of unfolded protein response (CHOP). activation, % at 10 µM. actives 0.34% (n = 330,000). AID 449763. CHO-CHOP luciferase reporter, UPR activation, luminescence; percent of tunicamycin response over DMSO baseline;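 active means at 10 µM dose, activation of 40% or more, normalized to positive control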
#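 Material: CHO-CHOP cells, stable luciferase reporter of PERK-eIF2a-CHOP signalling; quantity: 500 reporter cells seeded per well; buffer or medium: F12 medium containing 10% fetal bovine serum; compound: one dose, 10 µM in 0.5% DMSO; incubation: 6 h compound treatment, 37 °C; measured by: Steady-Glo luciferase luminescence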
# CHOP inh: CHOP inhibition in unfolded protein response. inhibition, % at 10 µM. CHO-K1 CHOP-promoter luciferase, tunicamycin-induced, 15-18 h. AID 2732. actives 3.8% (n = 220,000);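 active means compounds that reduced the stress-induced luciferase reporter signal by more than about 70% of percent inhibition, limit read from the data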
# 697 NFkB inh: inhibitors of the PMA/ionomycin-induced NF-kB reporter in 697 B cells. 697 B-cell NF-kB luciferase reporter, 16 h. actives 0.33% (n = 330,000). inhibition, % at 4 µM; in the data active means inhibition above about 35%
# A number is an active result; 0 = inactive; - = no result shown. Only a selection was taken, and hits are over-represented in it overall.
SMILES,UPR XBP1 act,Jurkat NFkB inh,UPR CHOP act,CHOP inh,697 NFkB inh
O=C(c1ccccc1)c1cc(-c2ccccc2)on1,0,0,0,92.6,0
COc1ccc(/C=N/Nc2ccc([N+](=O)[O-])cc2S(=O)(=O)N2CCN(C)CC2)cc1,0,0,0,71,0
Fc1cccc(Nc2ncnc3sccc23)c1,0,0,0,-,0
COC(=O)c1ccc(NC(=O)C2CC3CCC2C3)cc1 (stereo not given),0,0,0,-,0
Cc1cc(C)c(OCC(=O)Nc2ccccc2N2CCOCC2)c(C)c1,0,0,0,79,0
O=C(CSc1nnnn1-c1cccc2ccccc12)Nc1ccc(N2CCOCC2)c(Cl)c1,0,0,0,71.0,0
O=C(CCC(=O)N(CC(=O)NC1CCCC1)Cc1ccccc1Cl)Nc1nccs1,0,0,0,-,0
C(=N\Nc1nc2ccccc2[nH]1)/c1cccc2cccnc12,0,0,0,88,0
COCCN(C(=O)C1CCN(C(=O)c2ccccc2C)CC1)c1c(N)n(CC(C)C)c(=O)[nH]c1=O,0,0,0,-,0
CS(=O)(=O)N(CC(=O)NCc1ccncc1)c1ccc(F)c(Cl)c1,0,0,0,0,0
O=C(Nc1cccc(S(=O)(=O)N2CCOCC2)c1)c1cn(-c2ccccc2)nc1-c1ccc(F)cc1,0,0,0,72,0
Cc1ccccc1NC(=O)c1ccccc1N(C)S(=O)(=O)c1ccccc1,0,0,0,-,0
NS(=O)(=O)c1ccc(N=Nc2c(O)ccc3ccccc23)cc1,0,0,0,73.6,0
O=C(NC1=NCCS1)C1COc2ccccc2O1 (stereo not given),0,0,0,76,0
Cc1cc(Nc2ccccc2)nn1C(=O)c1ccc(Cl)cc1,0,0,0,77.1,0
Nc1nc(SCC(=O)Nc2ncc(C(F)(F)F)cc2Cl)n[nH]1,0,0,0,0,0
CCCCN(C(=O)NC(=O)Nc1cccc(C)c1C)S(C)(=O)=O,0,0,0,81,0
Cc1cc(S(=O)(=O)NCC(c2ccccc2)c2ccccc2)ccc1-n1cnnn1,0,0,0,70.1,0
O=c1cc(/C=C/c2ccccc2)oc2ccccc12,0,0,0,74,0
CCOC(=O)Cn1c(COc2ccccc2OC)[n+](C)c2ccccc21,0,0,0,-,0
COc1ccc(N2CC(O)=C(c3nc(-c4ccccc4)cs3)C2=N)cc1,0,0,0,0,0
COC(=O)C(NC=O)C(O)(Cc1ccccc1)C(F)(F)F (stereo not given),0,0,0,0,0
COC(=O)CC1C(=O)NCCN1C(=S)Nc1ccc(F)cc1 (stereo not given),0,0,0,0,0
C=CCOc1ccccc1C(=O)/C=C1/C(=O)Nc2ccccc21,0,0,152,-,0
CC(C)(C)c1ccc(S(=O)(=O)Nc2ccc(Cc3ccncc3)cc2)cc1,0,0,0,79.3,0
SMILES,UPR XBP1 act,Jurkat NFkB inh,UPR CHOP act,CHOP inh,697 NFkB inh
NNC(=O)C1COc2cc3ccccc3cc2O1 (stereo not given),0,0,0,-,0
Cc1ccc(Sc2ccc(NC(=O)CCl)cc2)c(C)c1,0,0,0,84,0
Cc1c(NC(=O)C(C)OC(=O)c2c3c(nc4ccccc24)CCC3)c(=O)n(-c2ccccc2)n1C (stereo not given),0,0,0,0,0
Cc1[nH]nc(N=CC2=C(O)CC(C)(C)CC2=O)c1-c1ccc(Cl)cc1,0,0,0,92,0
CN(C)S(=O)(=O)c1ccc(NC(=S)NC(=O)C2CCC2)cc1,0,0,0,-,0
COC(=O)c1ccc(N=NNc2cccc(Br)c2)cc1,-,-,-,90.9,-
O=c1c(O)c(-c2ccc3c(c2)OCO3)oc2ccccc12,0,0,0,74,0
CC[C@@]1(C(=O)OC)N[C@H](CN(C)C(=O)c2ccc(C)cc2)[C@@H]2C(=O)N(Cc3ccccc3)C(=O)[C@@H]21,0,0,0,-,0
COc1ccc2c(c1)c1nc3ccccc3nc1n2Cc1ccc(OC)c(OC)c1,-,-,-,85,-
O=C(COc1c(F)c(F)c(C(F)(F)F)c(F)c1F)Nc1ccc(N2CCOCC2)c(Cl)c1,0,0,0,84.9,0
CSc1ccc(OCC(=O)Nc2ccc(N3CCOCC3)c(Cl)c2)cc1,0,0,0,-,0
Cc1cccc(C)c1NC(=O)CSc1nc2ccccc2c(=O)[nH]1,0,0,0,71,0
O=C(/C=C/c1cccs1)Nc1ccncc1,0,0,0,0,0
COc1cccc(Nc2ncccc2C(=O)Nc2ccccc2)c1,0,0,0,85,0
O=C(NC1CCCCC1)C(c1cccnc1)N(C(=O)CCl)c1cccc(Cl)c1 (stereo not given),0,0,0,109,0
C=CCc1ccccc1OCC(O)CN1CCN(c2ccc(C)cc2)CC1 (stereo not given),0,0,0,79,0
CCCc1ccc(OCc2ccc(C(=O)OC)o2)c(OC)c1,0,0,0,78.0,0
CCCCCCCc1c(C)nc(N2CCOCC2)[nH]c1=O,0,0,0,72,0
CC(=O)N1N=C(c2ccc(C)cc2)OC1c1ccc(Br)cc1 (stereo not given),0,0,0,93,0
CC1=C(c2ccccc2)C(=S)NC(C)(C)C1,0,0,0,0,0
Cc1ccccc1/C=C/C1=NCCN1,0,0,0,99,0
O=C(NCc1ccc(Cl)cc1)c1cc(S(=O)(=O)N2CCCCC2)c[nH]1,0,0,0,-,0
Cc1cccc(N(C(=O)CNC(=O)c2ccco2)C(C(=O)NC2CCCCC2)c2cccnc2)c1 (stereo not given),0,0,0,-,0
Cc1ccc(NC(=O)COC(=O)CC2CCCC2)cc1Cl,0,0,0,72,0
CCC(=O)N=c1sc2cc(F)cc(F)c2n1C,0,0,0,-,0
SMILES,UPR XBP1 act,Jurkat NFkB inh,UPR CHOP act,CHOP inh,697 NFkB inh
COc1cccc2cc(C(=O)NC(C)c3ccccc3)c(=O)oc12 (stereo not given),0,0,0,-,0
CCOc1ccccc1NC(=O)C1CCCN(S(=O)(=O)c2ccc3c(c2)C(C)(C)C(=O)N3C)C1 (stereo not given),0,0,0,-,0
CCOC1(OCC)C(c2ccc(N)cc2)C(C#N)(C#N)C1(OCC)OCC (stereo not given),0,0,0,88,0
CCCCc1nc(Cl)c(C#N)c2c1CCC2,0,0,0,0,0
Cc1c(C(=O)N2CCN(c3ccccc3)CC2)oc2c(F)cccc12,0,0,0,-,0
CCCCCCOC(=O)Sc1nc2ccccc2o1,0,0,0,95,0
Nc1nonc1-n1nnc(C(=O)N/N=C/c2ccoc2)c1-c1ccccc1,0,0,0,-,0
CCCOc1cc(C)c(S(=O)(=O)n2ccc(C)n2)cc1C,0,0,0,93,0
COc1cc(/C=C2/SC(=Nc3ccc(O)cc3)NC2=O)cc(OC)c1O,0,0,0,0,0
